From ChEMBL document CHEMBL4261634, “Design and optimization of 2,3-dihydrobenzo[b][1,4]dioxine propanoic acids as novel GPR40 agonists with improved pharmacokinetic and safety profiles” (Bioorg Med Chem, 2018) come the findings set out here.

What is called Cmax is the peak of the concentration-time curve. The term AUC(0-t) denotes the area under the concentration-time curve up to a stated or last time point. The Tmax is the time at which the peak concentration occurs. A word on the IC50: it is the point on the concentration scale where inhibition reaches its midpoint. A lower IC50 goes with greater potency.

In data set [1] the test system is Rattus norvegicus. As to the kind of experiment: Antidiabetic activity in Sprague-Dawley rat assessed as reduction in blood glucose excursion at 10 mg/kg, po administered 60 mins prior to glucose challenge by OGTT. It is filed as functional, organism-based. The method in brief:
(§1)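 OGTT in SD rats: compound given orally 60 min before a 3.0 g/kg glucose challenge. Blood glucose followed over time, and AUC0-60min or AUC0-120min calculated versus vehicle group. Mean ± SD, n = 8.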

In data set [2] the test system is Rattus norvegicus. Put plainly: Antidiabetic activity in Sprague-Dawley rat assessed as reduction in blood glucose AUC (0 to 60 mins) at 10 mg/kg, po administered 60 mins prior to glucose challenge by OGTT. It is filed as functional, organism-based. The gist of the method:
as §1

Data set [3] relates to Rattus norvegicus. As to the kind of experiment: Antidiabetic activity in Sprague-Dawley rat assessed as reduction in blood glucose AUC (0 to 120 mins) at 10 mg/kg, po administered 60 mins prior to glucose challenge by OGTT. The class given is functional, organism-based. The gist of the method: as §1
The nature of data set [4]: Cmax in Sprague-Dawley rat at 10 mg/kg, po by LC-ESI-MS analysis. It is filed as ADME, organism-based. Further details: dose 10 mg/kg, route oral. As to conditions: in vivo. The method in brief: (§2)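 SD rats dosed orally (3 or 10 mg/kg) or by intravenous injection (1 mg/kg). Plasma PK parameters derived per route: Cmax, AUC0-t, Tmax, t1/2 and F after oral dosing; CL, AUC0-t, MRT, t1/2 and Vdss after iv dosing. Mean ± SD from three independent experiments (n = 3).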

Data set [5] is described as follows: AUC (0 to t) in Sprague-Dawley rat at 10 mg/kg, po by LC-ESI-MS analysis. It is filed as ADME, organism-based. The following applies: in vivo. The method in brief: as §2
Data set [6] can be described thus: Tmax in Sprague-Dawley rat at 10 mg/kg, po by LC-ESI-MS analysis. It is filed as ADME, organism-based. The following applies: in vivo. The gist of the method: as §2
Data set [7] can be described thus: Elimination half life in Sprague-Dawley rat at 10 mg/kg, po by LC-ESI-MS analysis. It is filed as ADME, organism-based. The following applies: in vivo, read-out: beta t1/2 (converted). The gist of the method: as §2
Data set [8] addresses ATP-binding cassette sub-family C member 2 (Homo sapiens, UniProt Q92887). As to the kind of experiment: Inhibition of human MRP2.
The target in data set [9] is T1, Solute carrier organic anion transporter family member 1B1 (Homo sapiens, UniProt Q9Y6L6).
T1 sequence (Q9Y6L6 whole entry): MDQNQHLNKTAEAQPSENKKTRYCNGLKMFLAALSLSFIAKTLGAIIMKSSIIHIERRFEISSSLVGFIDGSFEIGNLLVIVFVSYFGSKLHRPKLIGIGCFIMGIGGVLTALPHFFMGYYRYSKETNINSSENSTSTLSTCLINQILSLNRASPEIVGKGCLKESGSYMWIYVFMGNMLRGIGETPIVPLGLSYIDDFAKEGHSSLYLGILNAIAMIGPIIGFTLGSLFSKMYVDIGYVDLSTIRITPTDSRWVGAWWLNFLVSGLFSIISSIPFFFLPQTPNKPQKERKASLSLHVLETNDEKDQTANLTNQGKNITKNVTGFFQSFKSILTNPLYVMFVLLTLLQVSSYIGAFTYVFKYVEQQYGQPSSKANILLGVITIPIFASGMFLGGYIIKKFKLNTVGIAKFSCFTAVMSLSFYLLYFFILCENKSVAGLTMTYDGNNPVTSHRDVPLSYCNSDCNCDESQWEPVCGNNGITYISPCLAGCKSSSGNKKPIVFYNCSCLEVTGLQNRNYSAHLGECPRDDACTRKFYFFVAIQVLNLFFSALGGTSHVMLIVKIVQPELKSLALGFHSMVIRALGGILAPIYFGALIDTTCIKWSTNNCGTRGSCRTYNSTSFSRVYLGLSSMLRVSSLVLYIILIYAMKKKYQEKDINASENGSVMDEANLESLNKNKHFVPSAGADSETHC
As to the kind of experiment: Inhibition of human OATP1BA.

The target in data set [10] is T2, Solute carrier organic anion transporter family member 1B3 (Homo sapiens, UniProt Q9NPD5).
T2 sequence (Q9NPD5 whole entry): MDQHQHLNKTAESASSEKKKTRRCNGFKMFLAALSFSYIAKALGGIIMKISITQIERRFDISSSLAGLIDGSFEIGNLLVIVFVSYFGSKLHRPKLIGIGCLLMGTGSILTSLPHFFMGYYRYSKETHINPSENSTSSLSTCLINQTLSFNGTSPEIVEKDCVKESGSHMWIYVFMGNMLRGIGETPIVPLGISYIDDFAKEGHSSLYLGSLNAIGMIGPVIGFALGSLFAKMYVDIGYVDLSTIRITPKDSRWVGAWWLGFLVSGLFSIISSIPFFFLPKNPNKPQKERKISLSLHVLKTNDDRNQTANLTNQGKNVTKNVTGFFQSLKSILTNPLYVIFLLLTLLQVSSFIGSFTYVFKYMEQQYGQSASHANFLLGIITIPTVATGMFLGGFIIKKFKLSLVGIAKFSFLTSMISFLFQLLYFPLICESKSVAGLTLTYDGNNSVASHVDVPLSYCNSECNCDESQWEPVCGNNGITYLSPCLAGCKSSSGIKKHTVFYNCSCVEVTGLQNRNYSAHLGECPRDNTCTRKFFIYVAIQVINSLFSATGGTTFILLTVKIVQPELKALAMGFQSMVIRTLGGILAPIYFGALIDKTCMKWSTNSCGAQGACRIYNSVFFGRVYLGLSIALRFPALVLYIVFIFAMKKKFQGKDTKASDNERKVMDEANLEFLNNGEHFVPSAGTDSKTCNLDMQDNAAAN
As to the kind of experiment: Inhibition of human OATP1B3. It is filed as ADME.

Another data set relates to Hepatocyte. As to the kind of experiment: Toxicity in sandwich-cultured Sprague-Dawley rat hepatocytes assessed as inhibition of hepatobiliary transport by measuring biliary excretion index at 20 to 40 uM after 15 mins in presence of d8-TCA by LC-MS/MS analysis. The class given is cell-based. The following applies: 0.25 h. The gist of the method:
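Sandwich-cultured rat hepatocytes incubated with compound and d8-TCA in standard (Ca2+-containing) or Ca2+-free buffer. Cellular d8-TCA measured, and the biliary excretion index calculated as the fraction of accumulated bile acid excreted into bile. Mean of three independent experiments.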

Calls of active or inactive are those of the source. No cut-off for these calls is given here.

Sequence of ATP-binding cassette sub-family C member 2 (Q92887 whole entry): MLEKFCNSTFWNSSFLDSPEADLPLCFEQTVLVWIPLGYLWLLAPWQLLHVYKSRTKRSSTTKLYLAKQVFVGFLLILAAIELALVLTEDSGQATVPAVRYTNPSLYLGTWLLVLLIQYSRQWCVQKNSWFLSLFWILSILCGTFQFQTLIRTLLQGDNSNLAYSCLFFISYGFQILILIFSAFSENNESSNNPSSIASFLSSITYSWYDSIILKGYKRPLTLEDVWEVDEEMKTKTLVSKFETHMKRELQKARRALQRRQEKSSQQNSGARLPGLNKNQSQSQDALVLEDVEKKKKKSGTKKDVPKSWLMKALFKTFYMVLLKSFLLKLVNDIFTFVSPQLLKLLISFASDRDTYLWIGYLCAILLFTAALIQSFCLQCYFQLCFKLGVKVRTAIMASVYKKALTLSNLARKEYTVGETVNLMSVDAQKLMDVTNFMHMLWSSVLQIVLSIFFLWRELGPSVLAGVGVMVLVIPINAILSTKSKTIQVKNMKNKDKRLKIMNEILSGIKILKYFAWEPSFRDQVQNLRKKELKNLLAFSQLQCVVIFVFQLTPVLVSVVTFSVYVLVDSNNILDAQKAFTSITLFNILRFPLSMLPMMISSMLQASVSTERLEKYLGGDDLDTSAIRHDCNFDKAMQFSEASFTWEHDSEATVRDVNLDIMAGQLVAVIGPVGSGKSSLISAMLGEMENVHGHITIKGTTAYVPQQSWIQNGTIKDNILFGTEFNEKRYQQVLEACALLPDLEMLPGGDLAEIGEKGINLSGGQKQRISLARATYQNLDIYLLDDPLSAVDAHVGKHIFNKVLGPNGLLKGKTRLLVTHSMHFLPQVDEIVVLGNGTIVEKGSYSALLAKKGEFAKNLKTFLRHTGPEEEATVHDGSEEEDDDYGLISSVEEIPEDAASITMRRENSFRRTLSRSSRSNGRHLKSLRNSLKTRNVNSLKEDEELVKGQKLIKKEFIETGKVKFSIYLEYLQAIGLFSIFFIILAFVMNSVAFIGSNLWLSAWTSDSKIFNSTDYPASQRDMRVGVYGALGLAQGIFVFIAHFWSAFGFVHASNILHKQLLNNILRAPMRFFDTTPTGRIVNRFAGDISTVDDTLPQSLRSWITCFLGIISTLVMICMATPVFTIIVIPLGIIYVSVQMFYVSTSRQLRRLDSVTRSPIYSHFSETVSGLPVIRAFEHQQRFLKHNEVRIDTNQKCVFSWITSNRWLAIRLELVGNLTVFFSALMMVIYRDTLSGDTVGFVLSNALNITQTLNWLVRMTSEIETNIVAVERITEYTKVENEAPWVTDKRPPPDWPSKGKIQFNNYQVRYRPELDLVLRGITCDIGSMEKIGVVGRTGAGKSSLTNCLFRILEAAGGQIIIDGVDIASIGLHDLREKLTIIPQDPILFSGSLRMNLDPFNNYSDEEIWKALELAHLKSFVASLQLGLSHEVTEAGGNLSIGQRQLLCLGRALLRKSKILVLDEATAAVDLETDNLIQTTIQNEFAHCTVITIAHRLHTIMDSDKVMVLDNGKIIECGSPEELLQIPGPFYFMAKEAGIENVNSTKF

Turning to `Cc1cc(OCCCS(C)(=O)=O)cc(C)c1-c1cccc(COc2ccc3c(c2)OC[C@H]3CC(=O)O)c1`, the result with Rattus norvegicus [1], with Rattus norvegicus [2] and with Rattus norvegicus [3] was Active. In [4], this compound had a Cmax of 19400 ng/mL. In data set [5], this compound displayed an AUC(0-t) of 137 µg·h/mL. In addition, the Tmax in data set [6] is 3.5 h. Also, the half-life in [7] was 3.94 h. Besides, the half-inhibitory concentration (IC50) in [8] was found to be 2.41 µM; in data set [9] it was 2.28 µM; in [10] it was 11.2 µM. In the data set with Hepatocyte, the Activity result is “Toxic”.
